Results as given in ChEMBL document CHEMBL1126268, “Antimitotic agents. Chiral isomers of ethyl [5-amino-1,2-dihydro-3-(4-hydroxyphenyl)-2-methylpyrido[3,4-b]pyrazin-7 -yl]carbamate” (J Med Chem, 1992).
pIC50: −log10 of the molar value.

What was measured:
L1210 [1] = experiment: The compound was tested in vitro for mitotic inhibition against proliferation of cultured lymphoid leukemia L1210 cells; format: functional, Mus musculus
Outline: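 Cultured lymphoid leukemia L1210 cells exposed to agent for 12 h; mitotic index scored as cells in mitosis over total cells; value is the nanomolar concentration producing a mitotic index of 0.5.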

P388 [2] = experiment: The compound was tested in vivo for percent increase in life span against lymphocytic leukemia P388 in mice after intraperitoneal administration of 1 mg/kg dose; format: functional; conditions: Mus musculus, P388, ip
Outline: (§1)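 Mice bearing lymphocytic leukemia P388. The reported value is the percent increase in life span at the highest nontoxic dose tested.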

P388 [3] = experiment: The compound was tested in vivo for percent increase in life span against lymphocytic leukemia P388 in mice after intraperitoneal administration of 30 mg/kg dose; format: functional; conditions: Mus musculus, P388, ip; outline: as §1
L1210 [4] = experiment: The compound was tested in vitro for cytotoxicity against proliferation of cultured lymphoid leukemia L1210 cells; format: functional, cell-based; conditions: Mus musculus
Outline: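 Cultured lymphoid leukemia L1210 cells exposed to agent for 48 h; value is the nanomolar concentration giving 50% of control growth.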

P388 [5] = experiment: The compound was tested in vivo for percent increase in life span against lymphocytic leukemia P388 in mice after intraperitoneal administration of 0.5 mg/kg dose; format: functional; conditions: Mus musculus, P388, ip; outline: as §1
P388 [6] = experiment: The compound was tested in vivo for percent increase in life span against lymphocytic leukemia P388 in mice after intraperitoneal administration of 0.22 mg/kg dose; format: functional; conditions: Mus musculus, P388, ip; outline: as §1
P388 [7] = experiment: The compound was tested in vivo for percent increase in life span against lymphocytic leukemia P388 in mice after intraperitoneal administration of 25 mg/kg dose; format: functional; conditions: Mus musculus, P388, ip; outline: as §1
P388 [8] = experiment: The compound was tested in vivo for percent increase in life span against lymphocytic leukemia P388 in mice after intraperitoneal administration of 0.25 mg/kg dose; format: functional; conditions: Mus musculus, P388, ip; outline: as §1

SMILES	MI0.5 (L1210 [1]) [nM]	ILS at 1 mg/kg (P388 [2]) [%]	pIC50 (L1210 [4])	other results
CCOC(=O)Nc1cc2c(c(N)n1)N=C(c1ccc(OC)cc1)C(C)N2 (stereo not given)	0.42	69	–	–
CCOC(=O)Nc1cc2c(c(N)n1)N=C(c1ccccc1)[C@@H](C)N2	27	–	–	ILS at 30 mg/kg (P388 [3]): 88%
CCOC(=O)Nc1cc2c(c(N)n1)N=C(c1ccccc1)[C@H](C)N2 [MIVOBULIN]	0.14	–	10.05	ILS at 0.5 mg/kg (P388 [5]): 64%
CCOC(=O)Nc1cc2c(c(N)n1)N=C(c1ccccc1)C(C)N2 (racemic)	0.58	71	–	–
CCOC(=O)Nc1cc2c(c(N)n1)N=C(c1ccc(O)cc1)[C@H](C)N2	0.3	–	9.74	ILS at 0.22 mg/kg (P388 [6]): 58%
CCOC(=O)Nc1cc2c(c(N)n1)N=C(c1ccc(O)cc1)C(C)N2 (racemic)	0.47	–	9.66	ILS at 0.5 mg/kg (P388 [5]): 55%
CCOC(=O)Nc1cc2c(c(N)n1)N=C(c1ccc(OCc3ccccc3)cc1)C(C)N2 (stereo not given)	30	120	8.15	–
CCOC(=O)Nc1cc2c(c(N)n1)N=C(c1ccc(O)cc1)[C@@H](C)N2	–	–	7.49	ILS at 25 mg/kg (P388 [7]): 77%
CCOC(=O)Nc1cc2c(c(N)n1)N=C(c1ccc(OC(=O)NCCCl)cc1)C(C)N2 (stereo not given)	–	90	10.37	–
CCCCNC(=O)Oc1ccc(C2=Nc3c(cc(NC(=O)OCC)nc3N)NC2C)cc1 (stereo not given)	–	–	9.33	ILS at 0.25 mg/kg (P388 [8]): 120%
CCOC(=O)Nc1cc2c(c(NC(=O)NCCCl)n1)N=C(c1ccc(OC(=O)NCCCl)cc1)C(C)N2 (stereo not given)	–	–	6.24	–
